DDE Tn7 FP inh – DD(E)-Tn7 binding inhibition, primary FP screen; FP displacement of FITC-Tn7 peptide from fibrin DD(E); 0% = median of compound wells per plate; P02675; inhibition, % at 8.3 µM; 370,000 compounds, 0.13% hits; AID 720508;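 active = inhibition above the mean of compounds falling within the control limits plus 3 SD of them, cut at about 14% in these data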;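 also: 0% = plate median of compound wells and 100% = 10 µM Aha-Tn7 peptide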
Target sequence (P02675 whole entry, looked up): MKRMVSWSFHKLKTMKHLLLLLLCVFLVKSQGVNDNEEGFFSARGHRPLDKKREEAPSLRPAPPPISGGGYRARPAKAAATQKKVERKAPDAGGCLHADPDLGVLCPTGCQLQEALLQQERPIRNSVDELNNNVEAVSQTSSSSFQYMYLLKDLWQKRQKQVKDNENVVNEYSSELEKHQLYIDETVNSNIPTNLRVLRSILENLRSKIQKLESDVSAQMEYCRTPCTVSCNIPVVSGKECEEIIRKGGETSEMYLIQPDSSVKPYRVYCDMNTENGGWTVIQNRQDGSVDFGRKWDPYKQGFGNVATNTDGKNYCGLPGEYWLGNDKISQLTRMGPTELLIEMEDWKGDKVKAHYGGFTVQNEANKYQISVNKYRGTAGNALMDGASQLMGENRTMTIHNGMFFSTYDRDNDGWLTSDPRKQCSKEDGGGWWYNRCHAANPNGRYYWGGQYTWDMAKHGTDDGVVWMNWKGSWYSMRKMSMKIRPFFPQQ
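Assay system: Human clot-derived fibrin DD(E) complex | Buffer or medium: Tris/NaCl/CaCl2 buffer, pH 7.8 | Repeats: One replicate per compound | Benchmarks: Aha-Tn7 high control | Measure: % inhibition scaled between sample-field median and high-control FP | Schedule: 10 min plus 3 h, room temperature | Signal: Fluorescence polarization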
SKN-1 inh – C. elegans SKN-1 inhibition. 360,000 compounds, 0.49% hits. AID 624304. C. elegans VP596 Pgst-4::GFP/RFP ratio, acrylamide-induced, 24 h. inhibition, % at 21.8 µM;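 active = interference check ratio from 0.5 to 1.5 plus GFP to RFP signal ratio inhibition reaching or exceeding a fixed threshold, cut at about 30% in these data, passing the limit was not always enough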
Tn6 DDE FP – inhibitors of Tn6 peptide binding to human fibrin DD(E). Fibrin DD(E) TRITC-Tn6 fluorescence polarization displacement. inhibition, % at 8.3 µM. 370,000 compounds, 0.21% hits;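 active = inhibition above a per-campaign cutoff: mean of compounds within control limits plus 3 SD, cut at about 15% in these data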;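 also: 0% = median of all compound wells on the plate and 100% = blocking peptide control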
proKLK7 act – activators of human kallikrein-7 zymogen | P49862 | activation, % at 7 µM | 370,000 compounds, 0.9% hits | purified proKLK7, EDANS-DABCYL substrate fluorescence; 100% is mature enzyme control, 0% vehicle;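 active = activation above the mean of all tested compounds plus 3 SD, computed per campaign excluding outliers beyond control limits, cut at about 13% in these data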
MT1-MMP act inh – blocks activation of human MT1-MMP | AID 651647 | HT1080 RFP-PRO-GFP cells, GFP/RFP ratio fluorescence, overnight; percent of plate control window, DMSO zero | P50281 | GFP/RFP ratio change, % at 20 µM | 360,000 compounds, 0.061% hits;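 active = GFP/RFP ratio change of at least 30% with cell ATP level not reduced by more than half and red fluorescence within 50% of control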
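Compound: 20 µM single dose, 1% DMSO / System: HT1080 RFP-PRO-GFP cells / Controls: DMSO and RFP-L50D-GFP cell wells / Read-out basis: GFP/RFP fluorescence ratio / Schedule: overnight compound exposure at 37 °C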
Neddyl block – inhibitors of human cullin neddylation; AID 651699; calls only at 25 µM; 360,000 compounds, 0.58% hits; TR-FRET cullin neddylation, biochemical; in the data active = inhibition above about 36%
proKLK7 act conf – proKLK7 activation, confirmation; activation, % at 7 µM; purified proKLK7, EDANS-DABCYL substrate fluorescence; scaled: vehicle 0, mature enzyme 100; shares compounds with proKLK7 act; 3,200 compounds, 68% hits;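 active = activation, as change over the incubation, above the mean of all tested compounds plus 3 SD, cut at about 13% in these data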
EDANS-DABCYL int – counter-screen for kallikrein-7 activators: EDANS-DABCYL optical interference; shares compounds with proKLK7 act; EDANS-DABCYL substrate fluorescence interference, no enzyme, 4 h; solvent 0%, active enzyme control 100%; activation, % at 7 µM; 3,200 compounds, 80% hits; AID 686952;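 active = activation above the all-compound mean plus 3 SD, ignoring values outside control-based bounds, cut at about 4.8% in these data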;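 also: value is the 4 h activation minus the activation read at time zero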
EDANS interf – EDANS fluorescence interference in dose response, no enzyme; shares compounds with proKLK7 act; EDANS-DABCYL peptide fluorescence interference; EC50, µM; 250 compounds, 20% hits;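 active = compounds that raise the fluorescence signal in this interference counterscreen, with EC50 at or below 10 µM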;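 also: intact quenched peptide substrate alone read at 355 nm excitation and 520 nm emission; signal is fluorescence gain from T0 to T4 after four hours at room temperature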
Active calls of the source: *; i = inactive; x = not tested or not shown. Compounds with a hit are over-represented: about 2.2% of the library has one in this group of screens.

SMILES	DDE Tn7 FP inh	SKN-1 inh	Tn6 DDE FP	proKLK7 act	MT1-MMP act inh	Neddyl block	proKLK7 act conf	EDANS-DABCYL int	others
NC(=S)N/N=C/c1ccccc1OC(=O)c1cc2ccccc2oc1=O	-3.5	14.6	5.7	42.5*	0.7	i	228.5*	200.4*
COC1=CC(=O)c2nc(Cl)ccc2C1=O	-7.7	0.4	-11.8	92.2*	-39.2	i	161.0*	160.8*
COc1ccc(-c2cc(C(=O)NCC3CCCO3)c3cc(C)ccc3n2)cc1 (stereo not drawn)	-1.7	3.2	6.9	25.5*	-4.1	x	-40.0	-36.5
CCC1SC2=NC(C)=C(C(=O)OC)C(c3ccc(C)cc3)N2C1=O (stereo not drawn)	2.8	-25.2	3.7	-0.5	-37.9	i	x	x
CC1(C)CC(=O)C2=C(C1)N(Cc1ccco1)C(=O)NC2(C(F)(F)F)C(F)(F)F	-4.0	-2.2	-0.4	-0.6	0.7	i	x	x
O=c1[nH]cccc1-c1nc2cc(Cl)ccc2n1Cc1ccccc1	5.5	11.4	0.8	-0.3	0.2	x	x	x
O=C1NC(c2ccc(Br)cc2)Nc2ccccc21 (stereo not drawn)	1.0	5.6	-12.8	13.6*	-6.1	x	20.6*	15.1*	EDANS interf=>69.5
Clc1ccc(CN2CCC(c3nc4ccc(Cl)cc4[nH]3)CC2)cc1	-7.7	5.6	1.5	1.1	-9.6	i	x	x
O=C1c2ccccc2NC(c2cccs2)N1NS(=O)(=O)c1ccccc1 (stereo not drawn)	0.7	10.5	-0.9	35.6*	-3.4	x	5.1	4.5*
CCCc1cc(N2CCN(C(=O)c3ccco3)CC2)n2c(nc3ccccc32)c1C#N	-4.4	20.4	-5.0	6.6	10.6	x	x	x
CC(=O)NN1C(=O)c2ccccc2NC1c1ccccc1F (stereo not drawn)	6.2	-6.2	-6.0	29.0*	1.3	x	18.9*	17.9*
NC(=O)N/N=C/c1ccccc1OC(=O)c1cc2ccccc2oc1=O	-1.1	-15.9	-1.1	78.7*	0.0	i	259.4*	259.3*
CN(C)S(=O)(=O)N1CCC(Oc2ccc(C(=O)N3C[C@H]4CC[C@H]3C4)cc2)CC1	-3.2	-4.1	0.3	0.4	-1.0	i	x	x
CC1CCN(C(=O)c2cc3c(=O)n4ccccc4nc3s2)CC1	-13.1	-12.0	-5.0	23.3*	-0.2	x	23.1*	25.9*
Cc1c(OC(=O)CNC(=O)OC(C)(C)C)ccc2c3c(c(=O)oc12)CCC3	4.7	45.0*	0.7	417.7*	-10.1	x	463.0*	484.9*
Oc1ccc(C=Nc2ccccc2-c2nc3ccccc3[nH]2)cc1	-1.2	4.6	-5.6	80.9*	0.6	x	29.9*	29.0*
CCCCCC1CC(=O)NC1(C(=O)OCC)C(=O)OCC (stereo not drawn)	-1.1	-8.2	-5.3	0.2	0.5	i	x	x
N#Cc1nc(-c2cccc3ccccc23)oc1NCCN1CCOCC1	x	14.3	x	x	0.2	x	x	x
O=c1oc2ccccc2cc1-c1nc2ccccc2o1	-2.2	11.8	1.8	88.5*	0.5	i	74.2*	85.8*
O=c1[nH]c2ccc(Cl)cc2c(-c2ccccc2)c1N1CCN(CCO)CC1	-6.3	1.1	-1.8	29.4*	-2.1	x	-9.0	-4.7
CCOc1ccc2nc(NC(=O)C3CCCN(S(=O)(=O)c4cccc5nonc45)C3)sc2c1 (stereo not drawn)	5.0	4.5	-1.8	0.0	-19.7	i	x	x
CCOC(=O)c1sc2nc[nH]c(=O)c2c1C	-2.6	-7.8	1.6	-1.4	4.9	i	x	x
CNc1cnc(-c2ccc(C(=O)N3CCOCC3)cc2)cn1	-7.6	-4.4	1.1	20.3*	1.1	x	19.8*	22.0*
Cc1ccc(/C=C/C(=O)Nc2ccc(S(=O)(=O)Nc3cc(C)nc(C)n3)cc2)cc1	-2.6	14.3	3.4	0.3	1.5	i	x	x
CCOC(=O)C1CCN(C(=O)c2cc3c(s2)-c2ccccc2OC3)CC1	0.8	4.6	-6.4	14.4*	-0.2	x	-90.9	-137.5
SMILES	DDE Tn7 FP inh	SKN-1 inh	Tn6 DDE FP	proKLK7 act	MT1-MMP act inh	Neddyl block	proKLK7 act conf	EDANS-DABCYL int	others
CN(C)Cc1c(O)ccc2c(=O)c(-c3ccc(Cl)cc3)coc12	-4.5	28.7	-0.7	33.0*	5.7	x	39.0*	37.1*
COc1ccc2c(ccc[n+]2[O-])c1	-6.3	0.5	2.7	0.0	2.7	i	x	x
C[C@H](O)[C@@H]1C(=O)N2CCc3c([nH]c4ccccc34)[C@@H]2C[C@@H]1N(C)C(=O)Nc1cc(Cl)cc(Cl)c1	0.8	6.6	-0.1	19.0*	3.7	x	6.4	6.1*
NC(=O)c1cccc2cc3ccccc3cc12	-2.7	8.0	-6.8	53.5*	-2.3	x	65.1*	71.8*
CCN1/C(=C/c2ccc3cc(C)cc(C)c3[n+]2CC)Sc2cc(C)ccc21	-22.8	73.9	-4.1	0.1	-19.2	i	x	x
COc1ccc(-c2cc(C(=O)NCC3CCCO3)c3ccccc3n2)cc1 (stereo not drawn)	-2.9	7.9	1.6	10.2	-0.1	x	x	x
COc1ccc(CNC(=O)COC(=O)C2CC3C=CC2C3)cc1 (stereo not drawn)	-0.7	0.8	-3.0	-0.2	8.1	i	x	x
COc1cccc(C(=O)Nc2ccc(-c3nc4ccccc4o3)c(O)c2)c1	-0.3	17.9	-10.0	-56.5	4.6	i	x	x
COc1ccccc1OC(=O)CCc1nc2ccccc2s1	5.7	3.0	-2.5	-0.9	-17.3	i	x	x
O=C(c1cccc([N+](=O)[O-])c1)N1CCN(C/C=C/c2ccccc2)CC1	-2.0	-6.4	-5.2	0.1	2.4	i	x	x
Cc1c(Cc2ccccc2)c(=O)oc2cc(O)ccc12	0.7	1.1	-3.8	88.0*	-4.6	x	71.0*	80.5*
Cc1cccc(N2CCN(C(=O)c3cccc(N4C(=O)C5CC=CC(C)C5C4=O)c3)CC2)c1C (stereo not drawn)	-6.7	-1.2	2.9	0.6	-1.0	i	x	x
NC(N)=Nc1ccc(C=C2C=Cc3ccccc32)cc1	-10.9	-1.0	-2.0	0.7	-5.4	i	x	x
CCN1CCN(Cc2c(O)ccc3c(C)cc(=O)oc23)CC1	-4.5	0.6	-9.0	44.0*	0.6	x	70.7*	72.9*
O=C1NC(c2ccccc2Cl)Nc2ccccc21 (stereo not drawn)	1.7	-18.4	-0.4	19.1*	2.9	x	46.7*	49.8*
